≈ marks a conversion by molar mass, not a printed value. Calls of active or inactive are those of the source. No cut-off for these calls is given here.
Assays:
[1] = Solubility of the compound in PBS at pH 7.4 after 24 hrs by turbidimetric analysis; type: physicochemical
Method in brief: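 Doubling dilutions in DMSO diluted 20-fold into 100 mM PBS pH 7.4, equilibrated 24 h at room temperature, absorbance read at 620 nm. Value is the highest concentration with no measurable precipitate.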

Haemophilus influenzae = test: Antibacterial activity against Haemophilus influenzae ATCC 49247 assessed as growth inhibition after 16 to 20 hrs by broth microdilution method; type: functional
Method in brief: (§1)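 Broth microdilution susceptibility testing following the CLSI M7-A7 standard; MIC determined.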

Enterococcus faecalis = test: Antibacterial activity against Enterococcus faecalis ATCC 29212 assessed as growth inhibition after 16 to 20 hrs by broth microdilution method; type: functional; method in brief: as §1
Streptococcus pyogenes = test: Antibacterial activity against Streptococcus pyogenes ATCC 51339 assessed as growth inhibition after 16 to 20 hrs by broth microdilution method; type: functional; method in brief: as §1
Staphylococcus aureus [2] = test: Antibacterial activity against Staphylococcus aureus ATCC 29213 assessed as growth inhibition after 16 to 20 hrs by broth microdilution method; type: functional; method in brief: as §1
DNA gyrase = DNA gyrase (Staphylococcus aureus, UniProt P0A0K8+P20831); test: Inhibition of Staphylococcus aureus DNA gyrase ATPase subunit GyrA2/GyrB2 after 60 mins by malachite green staining assay; type: protein-complex assay
Method in brief: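 S. aureus gyrase A2B2, 10 nM, with 0.08 mg/mL DNA in 40 mM HEPES pH 7.6, 10 mM Mg acetate, 0.5 M K glutamate, 0.01 mg/mL BSA, 2 mM DTT, 5% DMSO. Reaction started with 1 mM ATP and run 60 min at 30 °C. Malachite green absorbance read at 600 nm. IC50 derived using no-compound and no-enzyme controls.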

[3] = Inhibition of Escherichia coli DNA gyrase ATPase subunit A2B2 after 60 mins by malachite green staining assay
Method in brief: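 E. coli gyrase A2B2, 10 nM, with 0.08 mg/mL DNA in 35 mM Tris pH 7.5, 24 mM KCl, 2 mM MgCl2, 6.5% glycerol, 0.1 mg/mL BSA, 2 mM DTT, 5% DMSO. Started with 1 mM ATP, 30 °C for 60 min. Phosphate read with malachite green at 600 nm after 5 min. IC50 taken against no-compound and no-enzyme controls.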

[4] = Clearance in rat at 3 mg/kg, iv; type: ADME, organism-based; set-up: dose 3 mg/kg, route intravenous; conditions: in vivo
Method in brief: (§2)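 Single 3 mg/kg dose given as an IV bolus by tail vein or by oral gavage, dose volume 5 mL/kg. Rats were bled by jugular vein catheter. Anaesthetised mice were bled from the retro-orbital plexus. Plasma was extracted into methanol and drug measured by LC/MS/MS. Cmax (oral), AUC and clearance (IV) and bioavailability were calculated from plasma concentrations.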

[5] = Clearance in mouse at 3 mg/kg, iv; type: ADME, organism-based; set-up: dose 3 mg/kg, route intravenous; conditions: in vivo; method in brief: as §2
[6] = Oral bioavailability in rat at 3 mg/kg; type: ADME, organism-based; conditions: in vivo; method in brief: as §2
[7] = Oral bioavailability in mouse at 3 mg/kg; type: ADME, organism-based; conditions: in vivo; method in brief: as §2
[8] = AUC in rat at 3 mg/kg, iv; type: ADME, organism-based; set-up: dose 3 mg/kg, route intravenous; conditions: plasma; method in brief: as §2
[9] = AUC in mouse at 3 mg/kg, iv; type: ADME, organism-based; set-up: dose 3 mg/kg, route intravenous; conditions: plasma; method in brief: as §2
[10] = Cmax in rat at 3 mg/kg, po; type: ADME, organism-based; set-up: dose 3 mg/kg, route oral; conditions: in vivo; method in brief: as §2
[11] = Intrinsic clearance in mouse liver microsomes at 10 uM by LC-MS analysis; type: ADME, Microsome; conditions: read-out: CLH
Method in brief: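 Compound at 10 μM, duplicate, 0.1% DMSO, with mouse liver microsomes at 1 mg/mL protein. Started with 1 mM NADPH and stopped at 0, 10, 30 and 60 min. Acetonitrile extracts analysed by LCMS. T1/2 taken from the slope of peak area over time, then converted to intrinsic clearance.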

[12] = Cmax in mouse at 3 mg/kg, po; type: ADME, organism-based; set-up: dose 3 mg/kg, route oral; conditions: in vivo; method in brief: as §2
Staphylococcus aureus [13] = test: Antibacterial activity against Staphylococcus aureus ATCC 29213 assessed as spontaneous mutant measuring frequency of resistance at 4 to 8 fold MIC relative to control; type: functional, organism-based
[14] = Plasma protein binding in rat; type: ADME, cell-free; conditions: read-out: PPB (converted)
Topoisomerase IV = Topoisomerase IV (Staphylococcus aureus, UniProt P0C1S7+P0C1U9); test: Inhibition of Staphylococcus aureus DNA topoisomerase 4 subunit ParC2/ParE2 after 60 mins by malachite green staining assay; type: protein-complex assay
Method in brief: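 S. aureus topo IV C2E2, 25 nM, with 0.01 mg/mL DNA in 50 mM Tris-HCl pH 7.5, 5 mM MgCl2, 0.35 M K glutamate, 0.05 mg/mL BSA, 5 mM DTT, 1% DMSO. ATP added at 1 mM to start, then 30 °C for 60 min. Malachite green read at 600 nm. IC50 calculated relative to no-compound and no-enzyme controls.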

solubility kinetic at 24 h [1] [µg/mL]	MIC (Haemophilus influenzae) [µg/mL]	MIC (Enterococcus faecalis) [µg/mL]	MIC (Streptococcus pyogenes) [µg/mL]	MIC (Staphylococcus aureus [2]) [µg/mL]	IC50 (DNA gyrase) [nM]	IC50 [3] [µg/mL]	clearance [4] [mL/min/kg]	clearance [5] [mL/min/kg]	bioavailability [6] [%]	bioavailability [7] [%]	AUC [8] [ng·h/mL]	AUC [9] [ng·h/mL]	Cmax [10] [ng/mL]	CLint scaled at 10 µM [11] [mL/min/kg]	Cmax [12] [ng/mL]	SMILES	Activity (Staphylococcus aureus [13])	fraction unbound [14]	IC50 (Topoisomerase IV) [nM]
> 800	16 (≈ 28 µM)	0.25 (≈ 0.437 µM)	0.25 (≈ 0.437 µM)	2 (≈ 3.5 µM)	28	–	–	–	–	–	–	–	–	–	–	CCNC(=O)Nc1nc2cc(-c3cnc(N4CCC(C(=O)O)(C(F)(F)F)CC4)nc3)cc(-c3ccccn3)c2s1	–	–	–
100 (≈ 192 µM)	8 (≈ 15.4 µM)	0.5 (≈ 0.962 µM)	0.12 (≈ 0.231 µM)	8 (≈ 15.4 µM)	–	0.003 (≈ 0.00577 µM)	–	–	–	–	–	–	–	–	–	CCNC(=O)Nc1nc2cc(-c3cnc(N4CCC(O)(C(=O)O)CC4)nc3)cc(-c3ccccn3)c2s1	–	–	–
6.25 (≈ 16.6 µM)	–	0.12 (≈ 0.32 µM)	–	–	37.3	–	–	–	–	–	–	–	–	–	–	CCNC(=O)Nc1nc2cc(-c3cccnc3)cc(-c3ccccn3)c2s1	–	–	–
> 800	2 (≈ 3.87 µM)	0.03 (≈ 0.0581 µM)	0.12 (≈ 0.232 µM)	0.12 (≈ 0.232 µM)	23.2	–	7.6	6.5	31	33	6600	7600	600	< 5.8	1700	CCNC(=O)Nc1nc2cc(-c3ccc(N4CCC(C)(C(=O)O)CC4)nc3)cc(-c3ccccn3)c2s1	–	–	–
12.5 (≈ 21.6 µM)	> 16	0.06 (≈ 0.104 µM)	0.5 (≈ 0.863 µM)	0.5 (≈ 0.863 µM)	–	0.013 (≈ 0.0224 µM)	–	–	–	–	–	–	–	< 5.8	–	CCNC(=O)Nc1nc2cc(-c3cnc(N4CCC(C(=O)O)(c5ccccc5)CC4)nc3)cc(-c3ccccn3)c2s1	–	–	–
> 800	8 (≈ 15 µM)	–	0.12 (≈ 0.226 µM)	0.12 (≈ 0.226 µM)	11.3	–	–	–	–	–	–	–	–	< 5.8	–	CCNC(=O)Nc1nc2cc(-c3cnc(N4CCCC(C)(C(=O)O)CC4)nc3)cc(-c3ccccn3)c2s1 (stereo not drawn)	–	–	–
> 800	4 (≈ 7.94 µM)	–	0.5 (≈ 0.993 µM)	2 (≈ 3.97 µM)	79.4	–	–	–	–	–	–	–	–	–	–	CCNC(=O)Nc1nc2cc(-c3cnc(N4CCC(C)(C(=O)O)C4)nc3)cc(-c3ccccn3)c2s1 (stereo not drawn)	–	–	–
> 800	8 (≈ 15.5 µM)	0.03 (≈ 0.058 µM)	0.12 (≈ 0.232 µM)	0.5 (≈ 0.966 µM)	38.6	–	–	–	–	–	–	–	–	< 5.8	–	CCNC(=O)Nc1nc2cc(-c3cnc(N4CCC(C)(C(=O)O)CC4)cn3)cc(-c3ccccn3)c2s1	–	–	–
–	> 16	–	1 (≈ 1.91 µM)	1 (≈ 1.91 µM)	107	–	–	–	–	–	–	–	–	–	–	CCNC(=O)Nc1nc2cc(-c3nc(N4CCC(C)(C(=O)O)CC4)ns3)cc(-c3ccccn3)c2s1	–	–	–
6.25 (≈ 12.1 µM)	8 (≈ 15.5 µM)	0.5 (≈ 0.966 µM)	0.5 (≈ 0.966 µM)	0.5 (≈ 0.966 µM)	–	0.007 (≈ 0.0135 µM)	–	–	–	–	–	–	–	–	–	CCNC(=O)Nc1nc2cc(-c3cnc(N4CCCCC4(C)C(=O)O)nc3)cc(-c3ccccn3)c2s1 (stereo not drawn)	–	–	–
25 (≈ 48.2 µM)	> 16	> 16	4 (≈ 7.71 µM)	> 16	–	0.025 (≈ 0.0482 µM)	–	–	–	–	–	–	–	–	–	CCNC(=O)Nc1nc2cc(-c3cnc(N4CCC(N)(C(=O)O)CC4)nc3)cc(-c3ccccn3)c2s1	–	–	–
> 800	4 (≈ 7.74 µM)	0.06 (≈ 0.116 µM)	0.06 (≈ 0.116 µM)	1 (≈ 1.94 µM)	29	–	–	–	–	–	–	–	–	–	–	CCNC(=O)Nc1nc2cc(-c3cncc(N4CCC(C)(C(=O)O)CC4)c3)cc(-c3ccccn3)c2s1	–	–	–
> 800	1 (≈ 1.99 µM)	0.25 (≈ 0.496 µM)	0.06 (≈ 0.119 µM)	0.5 (≈ 0.993 µM)	9.93	–	–	–	–	–	–	–	–	–	–	CCNC(=O)Nc1nc2cc(-c3cnc(N4CCCC4(C)C(=O)O)nc3)cc(-c3ccccn3)c2s1 (stereo not drawn)	–	–	–
50 (≈ 119 µM)	–	0.12 (≈ 0.286 µM)	–	–	2.38	–	–	–	–	–	–	–	–	–	–	CCNC(=O)Nc1nc2cc(-c3ccc(C(=O)O)nc3)cc(-c3ccccn3)c2s1	–	–	–
> 800	4 (≈ 7.52 µM)	0.015 (≈ 0.0282 µM)	0.06 (≈ 0.113 µM)	0.06 (≈ 0.113 µM)	22.6	–	1.5	3.5	80	87	27700	14300	3500	< 5.8	6100	CCNC(=O)Nc1nc2cc(-c3cnc(N4CCC(CC)(C(=O)O)CC4)nc3)cc(-c3ccccn3)c2s1	–	–	–
> 800	> 16	4 (≈ 6.88 µM)	4 (≈ 6.88 µM)	> 16	–	0.015 (≈ 0.0258 µM)	–	–	–	–	–	–	–	–	–	CCNC(=O)Nc1nc2cc(-c3cnc(N4CCC(C(=O)O)(S(C)(=O)=O)CC4)nc3)cc(-c3ccccn3)c2s1	–	–	–

SMILES	solubility kinetic at 24 h [1] [µg/mL]	MIC (Haemophilus influenzae) [µg/mL]	MIC (Enterococcus faecalis) [µg/mL]	MIC (Streptococcus pyogenes) [µg/mL]	MIC (Staphylococcus aureus [2]) [µg/mL]	IC50 (DNA gyrase) [nM]	IC50 [3] [µg/mL]	clearance [4] [mL/min/kg]	clearance [5] [mL/min/kg]	bioavailability [6] [%]	bioavailability [7] [%]	AUC [8] [ng·h/mL]	AUC [9] [ng·h/mL]	Cmax [10] [ng/mL]	CLint scaled at 10 µM [11] [mL/min/kg]	Cmax [12] [ng/mL]	Activity (Staphylococcus aureus [13])	fraction unbound [14]	IC50 (Topoisomerase IV) [nM]
CCNC(=O)Nc1nc2cc(-c3cnc(N4CCC(C(=O)O)CC4)nc3)cc(-c3ccccn3)c2s1	> 800	2 (≈ 3.97 µM)	0.015 (≈ 0.0298 µM)	0.03 (≈ 0.0596 µM)	0.12 (≈ 0.238 µM)	19.9	–	–	55	–	8	–	900	–	< 5.8	70	inactive	0.007	23.8
CCNC(=O)Nc1nc2cc(-c3cnc(N4CCC(C)(C(=O)O)CC4)nc3)cc(-c3ccccn3)c2s1	> 800	2 (≈ 3.86 µM)	0.015 (≈ 0.029 µM)	0.06 (≈ 0.116 µM)	0.12 (≈ 0.232 µM)	15.5	–	2.8	–	–	–	–	–	1800	< 5.8	–	inactive	0.007	15.5
